From ChEMBL document CHEMBL3259575, “Evaluation of a large library of (thiazol-2-yl)hydrazones and analogues as histone acetyltransferase inhibitors: enzyme and cellular studies” (2014)

Assays:
[1] = biological target: Histone acetyltransferase p300 (Homo sapiens) (UniProt Q09472); experiment: Inhibition of recombinant human p300 catalytic domain (1284 to 1673 aa) using histone H3 at 100 uM after 1 hr by radiochemical assay in presence of [acetyl-3H]-acetyl coenzyme A
[2] = biological target: Histone acetyltransferase p300 (Homo sapiens) (UniProt Q09472); experiment: Inhibition of recombinant human p300 catalytic domain (1284 to 1673 aa) using histone H3 at 200 uM after 1 hr by radiochemical assay in presence of [acetyl-3H]-acetyl coenzyme A
[3] = biological target: Histone acetyltransferase p300 (Homo sapiens) (UniProt Q09472); experiment: Inhibition of recombinant human p300 catalytic domain (1284 to 1673 aa) using histone H3 at 400 uM after 1 hr by radiochemical assay in presence of [acetyl-3H]-acetyl coenzyme A
[4] = biological target: Histone acetyltransferase KAT2B (Homo sapiens) (UniProt Q92831); experiment: Inhibition of recombinant human PCAF catalytic domain (492 to 658 aa) using histone H3 at 100 uM after 1 hr by radiochemical assay in presence of [acetyl-3H]-acetyl coenzyme A
U-937 = experiment: Induction of apoptosis in human U937 cells at 100 uM after 30 hrs by FACS analysis relative to control; format: functional
How it was run: (§1)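 Cells cultured at 37 °C, 5% CO2 in RPMI-1640 plus 10% heat-inactivated FBS and antibiotics; treated 30 h; apoptosis read by FACS as the pre-G1 population, compared with untreated control.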

HCT-116 = experiment: Induction of apoptosis in human HCT116 cells at 100 uM after 30 hrs by FACS analysis relative to control; format: functional; how it was run: as §1

Histone acetyltransferase KAT2B (Homo sapiens), sequence (Q92831 whole entry, looked up, the tested form may be a part): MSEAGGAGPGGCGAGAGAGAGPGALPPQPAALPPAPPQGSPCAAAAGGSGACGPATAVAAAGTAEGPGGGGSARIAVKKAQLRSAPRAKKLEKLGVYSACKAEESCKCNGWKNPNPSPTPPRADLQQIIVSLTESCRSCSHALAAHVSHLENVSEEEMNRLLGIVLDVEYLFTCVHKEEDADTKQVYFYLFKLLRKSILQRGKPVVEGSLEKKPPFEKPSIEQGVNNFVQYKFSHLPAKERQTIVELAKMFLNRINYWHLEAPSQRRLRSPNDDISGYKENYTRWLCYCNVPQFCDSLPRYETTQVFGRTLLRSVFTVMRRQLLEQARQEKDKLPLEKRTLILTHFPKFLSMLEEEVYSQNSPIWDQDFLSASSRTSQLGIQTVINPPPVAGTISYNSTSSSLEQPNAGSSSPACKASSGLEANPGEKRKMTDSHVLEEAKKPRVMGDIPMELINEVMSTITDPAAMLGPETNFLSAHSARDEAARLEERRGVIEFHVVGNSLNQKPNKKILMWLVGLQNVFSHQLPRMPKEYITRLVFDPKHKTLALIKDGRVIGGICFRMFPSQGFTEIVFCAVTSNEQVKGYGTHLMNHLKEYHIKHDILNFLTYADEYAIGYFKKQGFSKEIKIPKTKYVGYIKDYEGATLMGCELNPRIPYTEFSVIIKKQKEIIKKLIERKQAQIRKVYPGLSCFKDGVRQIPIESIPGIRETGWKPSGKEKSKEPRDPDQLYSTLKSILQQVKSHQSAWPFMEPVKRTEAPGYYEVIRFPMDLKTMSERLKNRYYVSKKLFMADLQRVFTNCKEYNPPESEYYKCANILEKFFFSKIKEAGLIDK
Histone acetyltransferase p300 (Homo sapiens), sequence (Q09472 whole entry, the tested form may be a part): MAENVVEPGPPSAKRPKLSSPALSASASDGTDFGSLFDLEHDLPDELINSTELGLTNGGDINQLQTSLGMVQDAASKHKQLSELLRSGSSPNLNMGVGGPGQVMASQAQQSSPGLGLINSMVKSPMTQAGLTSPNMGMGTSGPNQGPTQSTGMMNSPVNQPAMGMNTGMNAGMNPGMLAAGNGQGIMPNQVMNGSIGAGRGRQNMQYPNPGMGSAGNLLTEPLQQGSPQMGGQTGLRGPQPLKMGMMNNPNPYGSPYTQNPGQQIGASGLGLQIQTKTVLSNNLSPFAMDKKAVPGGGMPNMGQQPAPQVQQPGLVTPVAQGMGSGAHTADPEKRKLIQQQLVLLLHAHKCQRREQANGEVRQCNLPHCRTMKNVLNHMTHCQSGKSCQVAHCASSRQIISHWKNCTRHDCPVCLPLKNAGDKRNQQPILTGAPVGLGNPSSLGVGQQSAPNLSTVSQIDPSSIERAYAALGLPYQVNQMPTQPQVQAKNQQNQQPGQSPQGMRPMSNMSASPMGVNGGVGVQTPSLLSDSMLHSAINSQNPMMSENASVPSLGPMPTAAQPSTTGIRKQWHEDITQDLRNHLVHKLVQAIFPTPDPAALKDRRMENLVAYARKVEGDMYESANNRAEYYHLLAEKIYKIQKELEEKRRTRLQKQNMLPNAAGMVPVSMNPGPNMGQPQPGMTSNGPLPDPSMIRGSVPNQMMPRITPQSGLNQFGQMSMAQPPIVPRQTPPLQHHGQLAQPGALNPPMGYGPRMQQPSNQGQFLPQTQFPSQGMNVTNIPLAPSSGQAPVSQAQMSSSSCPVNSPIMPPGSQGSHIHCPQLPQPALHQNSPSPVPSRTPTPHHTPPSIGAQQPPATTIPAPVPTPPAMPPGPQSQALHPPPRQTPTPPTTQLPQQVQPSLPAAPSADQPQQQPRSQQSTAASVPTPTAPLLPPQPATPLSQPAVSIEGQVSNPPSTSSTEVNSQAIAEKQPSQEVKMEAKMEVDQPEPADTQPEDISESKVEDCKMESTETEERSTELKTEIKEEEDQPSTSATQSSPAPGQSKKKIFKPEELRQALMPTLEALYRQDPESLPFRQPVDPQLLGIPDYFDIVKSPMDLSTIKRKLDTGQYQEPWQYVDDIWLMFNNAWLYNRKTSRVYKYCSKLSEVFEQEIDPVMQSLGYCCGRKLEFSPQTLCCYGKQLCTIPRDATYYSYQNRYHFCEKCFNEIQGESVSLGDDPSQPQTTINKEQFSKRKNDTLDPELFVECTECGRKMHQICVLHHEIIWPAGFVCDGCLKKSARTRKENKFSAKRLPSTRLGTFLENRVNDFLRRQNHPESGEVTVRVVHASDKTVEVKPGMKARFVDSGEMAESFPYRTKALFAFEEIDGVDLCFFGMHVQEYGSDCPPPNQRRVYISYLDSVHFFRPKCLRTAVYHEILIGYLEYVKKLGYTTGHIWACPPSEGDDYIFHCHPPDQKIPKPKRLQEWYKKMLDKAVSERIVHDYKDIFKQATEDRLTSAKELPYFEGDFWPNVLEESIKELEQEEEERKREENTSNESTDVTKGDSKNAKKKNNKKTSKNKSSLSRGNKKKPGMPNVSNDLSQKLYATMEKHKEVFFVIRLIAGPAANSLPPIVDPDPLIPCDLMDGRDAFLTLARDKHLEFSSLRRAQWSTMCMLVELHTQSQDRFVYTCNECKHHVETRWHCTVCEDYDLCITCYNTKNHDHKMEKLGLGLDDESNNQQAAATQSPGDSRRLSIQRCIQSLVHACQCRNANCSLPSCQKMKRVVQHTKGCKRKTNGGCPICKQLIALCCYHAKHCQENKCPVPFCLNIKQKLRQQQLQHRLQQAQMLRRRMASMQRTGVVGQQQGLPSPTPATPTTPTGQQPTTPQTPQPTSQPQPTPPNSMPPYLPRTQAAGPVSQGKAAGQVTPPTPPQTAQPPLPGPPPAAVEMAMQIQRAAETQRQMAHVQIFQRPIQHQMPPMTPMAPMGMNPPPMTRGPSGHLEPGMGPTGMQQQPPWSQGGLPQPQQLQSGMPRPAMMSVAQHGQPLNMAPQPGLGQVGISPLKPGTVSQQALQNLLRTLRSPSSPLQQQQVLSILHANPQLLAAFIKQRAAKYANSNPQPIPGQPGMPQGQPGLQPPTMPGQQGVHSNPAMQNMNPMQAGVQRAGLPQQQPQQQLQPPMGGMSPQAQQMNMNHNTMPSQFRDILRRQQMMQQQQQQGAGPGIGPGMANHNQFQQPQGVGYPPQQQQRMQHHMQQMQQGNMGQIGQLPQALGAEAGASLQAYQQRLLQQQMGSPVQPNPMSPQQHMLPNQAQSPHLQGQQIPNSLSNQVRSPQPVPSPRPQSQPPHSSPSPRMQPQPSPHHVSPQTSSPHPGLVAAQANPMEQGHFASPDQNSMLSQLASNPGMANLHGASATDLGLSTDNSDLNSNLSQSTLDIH

Structure (SMILES) | inhibition [1] [%] | inhibition [2] [%] | inhibition [3] [%] | inhibition [4] [%] | Activity (U-937) [%] | Activity (HCT-116) [%]
CC1CC/C(=N/Nc2nc(-c3cccc([N+](=O)[O-])c3)cc(=O)[nH]2)C1 (stereo unspecified) | 14 | – | – | – | – | –
C=CCC/C(C)=N/Nc1nc(-c2ccc(Cl)cc2)cs1 | 32 | – | – | 12 | – | –
CC(C)=NNc1nc(-c2ccccc2)cs1 | 14 | – | – | 0 | – | –
CC1CCC/C(=N/Nc2nc(-c3ccc(Cl)cc3)cs2)C1 (stereo unspecified) | 9 | – | – | 0 | – | –
CC1(C)C=C/C(=N\Nc2nc(-c3ccc(Cl)cc3)cs2)CC1 | 0 | – | – | 0 | – | –
CC(C)=NNc1nc(-c2ccc3ccccc3c2)cs1 | 25 | – | – | 10 | – | –
C/C(=N/Nc1nc(-c2ccc(Cl)cc2)cs1)c1nccs1 | 46 | 55 | 67 | 10 | – | –
CCCCC/C(C)=N/Nc1nc(-c2ccc(Cl)cc2)cs1 | 5 | – | – | 16 | – | –
CC(C)=NN=C1NC(=O)CS1 | 14 | – | – | 7 | – | –
Nc1nc(-c2ccc(Cl)cc2)cs1 | 31 | – | – | 0 | – | –
CC(C)=NNc1nc(-c2ccc(Cl)cc2Cl)cs1 | 30 | – | – | 16 | – | –
CCC(C)/C(C)=N/Nc1nc(-c2ccc(Cl)cc2)cs1 (stereo unspecified) | 2 | – | – | 9 | – | –
CC1CC/C(=N/Nc2nc(-c3ccc(Cl)cc3)cs2)C1 (stereo unspecified) | 27 | – | – | 0 | 29 | 11.5
CCOC(=O)c1csc(NN=C(C)C)n1 | 22 | – | – | 0 | – | –
Cc1sc(NN=C2CCCC2)nc1-c1ccccc1 | 2 | – | – | 2 | – | –
CCCC/C(C)=N/Nc1nc(-c2ccc(Cl)cc2)cs1 | 0 | – | – | 8 | – | –
COc1cccc(-c2csc(NN=C(C)C)n2)c1 | 30 | – | – | 4 | – | –
CC1CC/C(=N/Nc2nc(-c3ccc(F)cc3F)cs2)C1 (stereo unspecified) | 14 | – | – | 18 | – | –
O=c1cc(-c2ccccc2)nc(NN=C2CCCC2)[nH]1 | 3 | – | – | – | – | –
CC(C)=NNc1nc(-c2cc3ccccc3oc2=O)cs1 | 32 | 46 | 56 | 12 | – | –
O=[N+]([O-])c1cccc(-c2csc(NN=C3CCCC3)n2)c1 | 44 | 51 | 60 | 15 | – | –
O=c1cc(-c2cccc([N+](=O)[O-])c2)nc(NN=C2CCCC2)[nH]1 | 9 | – | – | – | – | –
O=c1cc(-c2ccc(Cl)cc2)nc(NN=C2CCCC2)[nH]1 | 31 | 46 | 54 | 10 | – | –
Clc1ccc(-c2csc(N/N=C\c3ccncc3)n2)cc1 | 37 | – | – | 13 | – | –
COc1ccc(-c2csc(N/N=C3/CCC(C)C3)n2)cc1 (stereo unspecified) | 28 | – | – | 5 | – | –
Cc1csc(NN=C2CCCC2)n1 | 0 | – | – | 30 | – | –
Nc1nc(-c2ccccc2)cs1 | 4 | – | – | 3 | – | –

Structure (SMILES) | inhibition [1] [%] | inhibition [2] [%] | inhibition [3] [%] | inhibition [4] [%] | Activity (U-937) [%] | Activity (HCT-116) [%]
CC1CC/C(=N/Nc2nc(-c3ccc4ccccc4c3)cs2)C1 (stereo unspecified) | 4 | – | – | 0 | – | –
CC1CC/C(=N/Nc2nc(-c3ccc(Br)cc3)cc(=O)[nH]2)C1 (stereo unspecified) | 12 | – | – | – | – | –
C/C(=N/Nc1nc(-c2ccc(Cl)cc2)cs1)C1CCCCC1 | 3 | – | – | 8 | – | –
CC(C)=NNc1nc(-c2ccc(Br)cc2)cs1 | 42 | 53 | 63 | 13 | – | –
c1ccc(-c2csc(NN=C3CCCC3)n2)cc1 | 37 | 56 | 54 | 15 | – | –
CC(C)=NNc1nc(-c2ccc(-c3ccccc3)cc2)cs1 | 20 | – | – | 0 | – | –
C/C(=N/Nc1nc(-c2ccc(Cl)cc2)cs1)c1ccccc1 | 7 | – | – | 9 | – | –
COc1ccc(-c2csc(N/N=C3/CCCC3C)n2)cc1 (stereo unspecified) | 32 | – | – | 2 | – | –
Clc1ccc(-c2csc(NN=C3CCCCCC3)n2)cc1 | 20 | – | – | 0 | – | –
CC(C)=NNc1nc(-c2ccc(F)cc2)cs1 | 34 | – | – | 0 | – | –
CC(C)=NNc1nc(C)cs1 | 13 | – | – | 3 | – | –
O=C1CSC(NN=C2CCCC2)=N1 | 0 | – | – | 1 | – | –
COc1ccc(-c2csc(NN=C3CCCCCC3)n2)cc1 | 16 | – | – | 0 | – | –
CC(C)=NNc1nc(-c2ccccc2)c(C)s1 | 20 | – | – | 5 | – | –
COc1ccc(-c2csc(N/N=C3\CCC[C@@H](C)C3)n2)cc1 | 27 | – | – | 0 | – | –
Clc1ccc(-c2csc(NN=C3CCCCCCC3)n2)cc1 | 15 | – | – | 6 | – | –
CC/C(C)=N/Nc1nc(-c2ccc(Cl)cc2)cs1 | 33 | – | – | 8 | – | –
Clc1ccc(-c2csc(N/N=C\c3ccc4c(c3)OCO4)n2)cc1 | 11 | – | – | 0 | – | –
C/C(=N/Nc1nc(-c2ccc(Cl)cc2)cs1)c1cccnc1 | 1 | – | – | 11 | – | –
CCCCCC/C(C)=N/Nc1nc(-c2ccc(Cl)cc2)cs1 | 8 | – | – | 10 | – | –
CC1CC/C(=N/Nc2nc(-c3ccccc3)cc(=O)[nH]2)C1 (stereo unspecified) | 0 | – | – | – | – | –
Clc1ccc(-c2csc(N/N=C\c3cccc4ccccc34)n2)cc1 | 9 | – | – | 0 | – | –
O=c1cc(-c2ccc(Br)cc2)nc(NN=C2CCCC2)[nH]1 | 9 | – | – | – | – | –
Clc1ccc(-c2csc(NN=C3CCCC3)n2)cc1 | 34 | 47 | 61 | 1 | – | –
COc1ccc(-c2csc(N/N=C3/CCCC(C)C3)n2)cc1 (stereo unspecified) | 19 | – | – | 4 | – | –
CC1CC/C(=N/Nc2nc(-c3ccc(C#N)cc3)cs2)C1 (stereo unspecified) | 35 | – | – | 6 | – | –

Now from value to compound, other results behind:

inhibition [1] [%] | inhibition [2] [%] | inhibition [3] [%] | inhibition [4] [%] | Structure (SMILES) | Activity (U-937) [%] | Activity (HCT-116) [%]
31 | 45 | 60 | 1 | CC(C)=NNc1nc(-c2ccc(Cl)cc2)cs1 | – | –
19 | – | – | 8 | c1ccc2cc(-c3csc(NN=C4CCCC4)n3)ccc2c1 | – | –
30 | – | – | 21 | Clc1ccc(-c2csc(NN=C3CCCC3)n2)c(Cl)c1 | – | –
36 | – | – | 10 | C/C(=N/Nc1nc(-c2ccc(Cl)cc2)cs1)c1ccncc1 | – | –
4 | – | – | – | CC(C)=NNc1nc(-c2cccc([N+](=O)[O-])c2)cc(=O)[nH]1 | – | –
5 | – | – | 8 | CC1CC/C(=N/Nc2nc(-c3ccc(F)cc3)cs2)C1 (stereo unspecified) | – | –
26 | – | – | 5 | C/C(=N/Nc1nc(-c2ccc(Cl)cc2)cs1)c1cccs1 | – | –
26 | – | – | 2 | C/C(=N/Nc1nc(-c2ccc(Cl)cc2)cs1)c1ccco1 | – | –
41 | 55 | 64 | 8 | CC1CC/C(=N/Nc2nc(-c3ccc(Cl)cc3)cc(=O)[nH]2)C1 (stereo unspecified) | – | –
7 | – | – | – | CC(C)=NNc1nc(-c2ccc(Cl)cc2)cc(=O)[nH]1 | – | –
28 | – | – | 17 | Clc1ccc(-c2csc(N/N=C\c3cccnc3)n2)cc1 | – | –
19 | – | – | 7 | CCC/C(C)=N/Nc1nc(-c2ccc(Cl)cc2)cs1 | – | –
35 | – | – | 10 | CCC(CC)=NNc1nc(-c2ccc(Cl)cc2)cs1 | – | –
15 | – | – | 3 | Cc1sc(N/N=C2/CCC(C)C2)nc1-c1ccccc1 (stereo unspecified) | – | –
13 | – | – | 4 | Clc1ccc(-c2csc(N/N=C\c3cccs3)n2)cc1 | – | –
5 | – | – | 16 | NNc1nc(-c2ccccc2)cs1 | – | –
4 | – | – | – | CC(C)=NNc1nc(-c2ccccc2)cc(=O)[nH]1 | – | –
33 | – | – | 2 | CC1CCC/C1=N/Nc1nc(-c2ccc(Cl)cc2)cs1 (stereo unspecified) | – | –
22 | – | – | 8 | CCOC(=O)c1csc(N/N=C2/CCC(C)C2)n1 (stereo unspecified) | – | –
27 | – | – | 0 | C[C@@H]1CCC/C(=N/Nc2nc(-c3ccc(Cl)cc3)cs2)C1 | – | –
19 | – | – | 5 | CCOC(=O)c1csc(NN=C2CCCC2)n1 | – | –
16 | – | – | 7 | C/C(=N/Nc1nc(-c2ccc(Cl)cc2)cs1)c1ccc2ccccc2c1 | – | –
21 | – | – | 5 | COc1ccc(-c2csc(NN=C(C)C)n2)cc1 | – | –
15 | – | – | 9 | Clc1ccc(-c2csc(N/N=C\c3ccco3)n2)cc1 | – | –
9 | – | – | – | CC(C)=NNc1nc(-c2ccc(Br)cc2)cc(=O)[nH]1 | – | –
33 | 47 | 57 | 11 | COc1ccc(-c2csc(NN=C3CCCC3)n2)cc1 | – | –
37 | – | – | 14 | C/C(=N/Nc1nc(-c2ccc(Cl)cc2)cs1)C1c2ccccc2-c2ccc(C(=O)O)cc21 (stereo unspecified) | – | –
31 | 51 | 62 | 11 | COc1cccc(-c2csc(NN=C3CCCC3)n2)c1 | – | –
